# Published values gathered from unrelated publications.
# Compare with care: the assays were run in different laboratories.
# Si: Sucrase-isomaltase, intestinal (Si, Rattus norvegicus, UniProt P23739)
# BRD1 bromodomain: Bromodomain-containing protein 1, bromodomain (BRD1, Homo sapiens, UniProt O95696)
# EIF2AK1: Eukaryotic translation initiation factor 2-alpha kinase 1 (EIF2AK1, Homo sapiens, UniProt Q9BQI3)
# Abl2: Abl2 (Mus musculus, UniProt Q4JIM5)
SMILES,target,test,system,conditions,measurement,result
O=c1c(O[C@@H]2O[C@@H](CO)[C@H](O)[C@H]2O)c(-c2ccc(O)c(O)c2)oc2cc(O)cc(O)c12,Si,"enzyme activity, inhibitor",,100 µg/mL,inhibition,52.4%
Cn1c2c(c3ccc(Cl)c(Cl)c31)C(C#N)C1(CCOCC1)NC2=O (stereo not shown),"Rhodopsin kinase GRK1 (GRK1, Homo sapiens, UniProt Q15835)","thermal stability, DSF",,10 µM,ΔTm,0.4 °C
O=c1c(O[C@@H]2O[C@H](CO)[C@@H](O)[C@H](O)[C@H]2O)c(-c2ccc(O)c(O)c2)oc2cc(O)cc(O)c12,Si,"enzyme activity, inhibitor",,100 µg/mL,inhibition,54.6%
Cc1cnc(Nc2ccc(OCCN3CCCC3)cc2)nc1Nc1cccc(S(=O)(=O)NC(C)(C)C)c1,BRD1 bromodomain,"thermal stability, DSF",,10 µM,ΔTm,0.51 °C
O=C1OC[C@H]2OC(=O)c3cc(O)c(O)c(O)c3-c3c(O)c(O)c(O)c4c3C(=O)O[C@H]([C@H]3OC(=O)c5c-4c(O)c(O)c(O)c5[C@H]3O)[C@@H]2OC(=O)c2cc(O)c(O)c(O)c2-c2c1cc(O)c(O)c2O,Si,"enzyme activity, inhibitor",,100 µg/mL,inhibition,48.3%
CC(C)(C)c1nc2c(s1)c1nc(N)ncc1c1ccc(NS(=O)(=O)c3c(F)cccc3F)c(F)c12,EIF2AK1,"enzyme activity, inhibitor, radiometric",,1 µM,remaining activity,69%
O=C(c1ccc(F)cc1)N(Cc1ccccc1)C1CCCCC1,"5-hydroxytryptamine receptor 1A (HTR1A, Homo sapiens, UniProt P08908)","ligand displacement, radioligand",,10 µM,inhibition,2%
CNC(=O)c1cc(Oc2ccc(NC(=O)Nc3ccc(Cl)c(C(F)(F)F)c3)cc2)ccn1,Abl2,"enzyme activity, inhibitor",,0.3 µM,inhibition,16%
COc1cc(Cl)c(C(=O)N[C@@H](CN[C@H]2CC[C@@H](N)CC2)Cc2ccc(C#N)cc2)cc1-c1ccc(CN[C@H](C)c2ccc(C)cc2)o1,EIF2AK1,"enzyme activity, inhibitor",,1 µM,remaining activity,93%
CCCc1c(-c2ccc(O)cc2)nn(-c2ccc(O)cc2)c1-c1ccc(O)cc1,"Estrogen receptor (ESR1, Homo sapiens, UniProt P03372)","reporter gene, agonist, luciferase",U2OS,,Emax,120%
Cc1cnc(NC2CCOCC2)nc1-n1cnc(C(=O)NC(CN)c2cc(F)cc(Cl)c2)c1 (stereo not shown),Abl2,"enzyme activity, inhibitor, radiometric",,1 µM,remaining activity,102%
Cc1ccc(C(=O)Nc2ccc(CN3CCN(C)CC3)c(C(F)(F)F)c2)cc1C#Cc1cnc2cccnn12,"Hormonally up-regulated neu tumor-associated kinase (HUNK, Homo sapiens, UniProt P57058)","enzyme activity, inhibitor",,23.5 nM,remaining activity,94%
Nc1ncnc2occ(-c3ccc(NC(=O)Nc4cc(C(F)(F)F)ccc4F)cc3)c12,"Phosphatidylinositol 3-kinase catalytic subunit type 3 (PIK3C3, Homo sapiens, UniProt Q8NEB9)",cell-free assay,,20 µM,remaining signal,73%
C[S+]([O-])c1ccc(-c2nc(-c3ccncc3)c(-c3ccc(F)cc3)[nH]2)cc1 (stereo not shown),BRD1 bromodomain,"thermal stability, DSF",,10 µM,ΔTm,-0.23 °C
CCCOc1ccc(OC)c(F)c1C(=O)c1ccc(C(=O)N[C@@H]2CNC[C@H]2NC(=O)c2ccc3[nH]ncc3c2)cc1,Abl2,"enzyme activity, inhibitor",,10 µM,remaining activity,87%
CCOCc1nc(O)c(-c2nnc(Cc3ccc(Cl)cn3)o2)c(O)c1-c1c(OC)cccc1OC,"Apelin receptor (APLNR, Homo sapiens, UniProt P35414)","binding, radioligand",,,kon,5.17e+06 M⁻¹ s⁻¹
